TRPC6 activator: mouse TRPC6 channel activation; Q61143; HEK293-TRPC6 membrane potential dye fluorescence; stronger effect = higher value; B-score at 10 µM; 0.13% of 310,000 active;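 active means B-score of the integrated fluorescence ratio above library mean plus 3 SD, and starting fluorescence ratio within library mean plus 5 SD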;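 further: higher score means more depolarization so channel activation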
Target sequence (Q61143 whole entry, looked up): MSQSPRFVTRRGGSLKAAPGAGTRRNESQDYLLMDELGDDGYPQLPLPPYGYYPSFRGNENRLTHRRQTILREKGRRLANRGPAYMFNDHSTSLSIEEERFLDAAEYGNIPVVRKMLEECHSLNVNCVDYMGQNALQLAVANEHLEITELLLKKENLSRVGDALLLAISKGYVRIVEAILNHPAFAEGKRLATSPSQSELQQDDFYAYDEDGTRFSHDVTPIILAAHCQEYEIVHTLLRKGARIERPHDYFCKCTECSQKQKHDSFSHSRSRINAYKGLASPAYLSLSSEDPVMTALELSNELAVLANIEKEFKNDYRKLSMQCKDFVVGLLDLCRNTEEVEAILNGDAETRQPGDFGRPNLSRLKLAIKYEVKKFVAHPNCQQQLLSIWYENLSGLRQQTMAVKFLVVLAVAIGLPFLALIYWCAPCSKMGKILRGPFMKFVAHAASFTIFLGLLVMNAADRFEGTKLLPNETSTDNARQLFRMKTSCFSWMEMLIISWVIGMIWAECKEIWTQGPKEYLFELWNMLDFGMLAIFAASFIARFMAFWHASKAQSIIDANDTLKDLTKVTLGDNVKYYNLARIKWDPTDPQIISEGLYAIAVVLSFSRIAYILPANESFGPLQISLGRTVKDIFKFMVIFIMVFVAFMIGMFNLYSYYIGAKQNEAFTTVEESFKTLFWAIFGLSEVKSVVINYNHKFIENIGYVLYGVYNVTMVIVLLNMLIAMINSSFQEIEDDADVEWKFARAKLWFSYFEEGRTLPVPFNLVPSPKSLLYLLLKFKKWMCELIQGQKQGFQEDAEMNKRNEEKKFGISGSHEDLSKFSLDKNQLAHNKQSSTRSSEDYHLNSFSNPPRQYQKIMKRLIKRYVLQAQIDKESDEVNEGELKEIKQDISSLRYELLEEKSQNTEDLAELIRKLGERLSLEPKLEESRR
TRPC4 PAM: allosteric potentiators of mouse TRPC4 channel. Q9QUQ5. HEK293 TRPC4beta/mu-opioid, DAMGO EC20, Fluo-4 Ca2+ flux; stronger effect = higher value. B-score at 10 µM. 0.42% of 310,000 active;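 active means B-score of calcium response area above 5 SD of library B-scores, with initial fluorescence ratio within 5 SD of library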;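 further: B-score of integrated fluorescence ratio over time as area under calcium response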
TRPC4 block: blocks the mouse TRPC4 cation channel | 0.39% of 300,000 active | Q9QUQ5 | B-score at 10 µM | HEK293 TRPC4beta/mu-opioid, DAMGO-evoked Fluo4 calcium flux; stronger effect = lower value | AID 2247;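 active means B-score over 3 SD under the library average, no early fluorescence shift, positive overall ratio signal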
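Assay system: HEK293 cells with stable TRPC4beta plus mu-opioid receptor expression. Dosing: single dose. Measured by: Fluo4 Ca2+ flux fluorescence. Also added: DAMGO in two steps, submaximal then maximal. Read-out: B score from integrated Fluo4 fluorescence ratio.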
TRPC6 inh: blocks the mouse TRPC6 cation channel. 1.1% of 310,000 active. HEK293-TRPC6, membrane potential dye, ACh-evoked depolarization; stronger effect = lower value. B-score at 10 µM;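 active means B-score under library mean minus 3 SD, initial fluorescence not abnormally high, positive integrated signal ratio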;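 further: B-score derived from integrated fluorescence ratio over the kinetic read; more negative B-score means stronger inhibition of depolarization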
TRPC4 agonist: TRPC4 (mouse) channel activation; B-score at 10 µM; 0.49% of 310,000 active; AID 2237; HEK293 TRPC4beta/mu-opioid, Fluo4 calcium fluorescence; stronger effect = higher value; Q9QUQ5;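 active means B-score above 5 SD of library B-scores, and initial fluorescence ratio not above library mean plus 5 SD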;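 further: positive B-score marks a calcium rise read as TRPC4 activation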
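Incubation: 45 min room-temperature Fluo4 loading, 110 s read / System: HEK293 cells stably co-expressing mouse TRPC4beta and mu-opioid receptor / Signal: Fluo4 fluorescence, kinetic / Control set: buffer (low) and maximal DAMGO (high) / Measure: integrated baseline-normalised fluorescence ratio, converted to per-well B score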
TRPC4 spec 2: second selectivity test of TRPC6 inhibitors: effect on mouse TRPC4; inhibition, % at 10 µM; 42% of 920 active; shares compounds with TRPC6 inh; AID 2776; HEK293 TRPC4/MOR, membrane potential dye fluorescence; channel activated by saturating DAMGO dose;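 active means compounds whose fluorescence signal differed from control wells by over 3 SD, either direction, in both duplicate plates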
TRPC4 spec: mouse TRPC4 off-target activity of TRPC6 inhibitors; activity change, negative = inhibition, % at 10 µM; HEK293 TRPC4/mu-opioid, membrane potential fluorescence; AID 2777; shares compounds with TRPC6 inh; 61% of 920 active;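 active means rise or fall in signal beyond 3 SD of buffer-only wells in both replicate plates, either sign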;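 further: integrated kinetic ratio of fluorescence range over baseline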
HEK293 MPD ctr 2-1: parental HEK293 nonspecific activity of TRPC6 inhibitors, second screen; shares compounds with TRPC6 inh; parental HEK293 membrane potential dye fluorescence; maximal acetylcholine challenge after compound addition; signal change vs control, % at 10 µM; 31% of 920 active;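 active means membrane potential signal moving either way by over 3 SD of the maximum-effect control, in both duplicate plates, meaning non-specific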
HEK293 MPD ctr-1: parental HEK293 nonspecific activity of TRPC6 inhibitors | shares compounds with TRPC6 inh | parental HEK293 membrane potential dye fluorescence | membrane potential signal change, % at 10 µM | 60% of 920 active;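 active means membrane potential signal shifting up or down by more than 3 SD of buffer-only wells, on both duplicate plates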
HEK293 MPD ctr-2: counter-screen for TRPC6 modulators: effect in parental HEK293 cells | shares compounds with TRPC6 inh | membrane potential dye fluorescence | membrane potential signal change, % at 10 µM | 51% of 2,400 active;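 active means membrane potential signal moves up or down beyond 5 SD from buffer-only wells, on both duplicate plates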
HEK293 MPD ctr 2-2: second counter-screen for TRPC6 modulators: effect in parental HEK293 cells; shares compounds with TRPC6 inh; membrane potential dye fluorescence; after compound, maximal acetylcholine stimulation; inhibition, % at 10 µM; 14% of 2,400 active; AID 488926;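 active means membrane potential signal drops by more than 5 SD from the mean control signal, in both duplicate plates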;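 further: plate controls were acetylcholine ECmax control wells for no effect and buffer only wells for full effect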
TRPC4/MOR mod: selectivity of TRPC6 modulators against mouse TRPC4. AID 488927. HEK293 TRPC4/mu-opioid, membrane potential fluorescence. shares compounds with TRPC6 inh. 69% of 2,400 active. percent change from control (negative = decrease, positive = increase), % at 10 µM;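 active means membrane potential signal moved up or down beyond 5 SD of buffer control wells, in both duplicate plates, actives on both sides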;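 further: plate controls were assay buffer wells for no effect and DAMGO maximal-effect wells for full effect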
TRPC4 ctr inh 2: mouse TRPC4 off-target activity of TRPC6 modulators, second screen | shares compounds with TRPC6 inh | AID 488928 | inhibition, % at 10 µM | 55% of 2,400 active | HEK293 TRPC4/mu-opioid, membrane potential dye fluorescence; stimulated with maximal-effect DAMGO;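 active means drop in membrane potential signal beyond 5 SD of the control wells in both duplicate plates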;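 further: TRPC4 counter screen for TRPC6 hits run under conditions tuned for TRPC6 not TRPC4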
TRPC6 inh conf: mouse TRPC6 inhibitor confirmation. inhibition, % at 10 µM. HEK293-TRPC6, membrane potential dye, ACh-evoked depolarization. 43% of 3,300 active. AID 488960. shares compounds with TRPC6 inh;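 active means fluorescence ratio falls more than 5 SD below the full-stimulation control mean, in both duplicate runs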;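 further: integrated fluorescence ratio of peak minus minimum over baseline after agonist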
TRPC6 act confirm: confirmation of mouse TRPC6 activators; shares compounds with TRPC6 inh; HEK293-TRPC6 membrane potential dye fluorescence, FDSS; activation, % at 10 µM; 11% of 2,800 active; AID 488961;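 active means ratio signal rise beyond 5 SD above unstimulated control wells' mean, seen in both duplicate runs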;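 further: plate controls were buffer EC0 wells for no effect and acetylcholine ECmax response for full effect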
An asterisk follows results filed as active; i = inactive; . = no result shown; ! = a repeat was not active. In the library only some 2.3% were active in any assay of this set; here they are far more common.

SMILES	TRPC6 activator	TRPC4 PAM	TRPC4 block	TRPC6 inh	TRPC4 agonist	HEK293 MPD ctr-2	HEK293 MPD ctr 2-2	TRPC4/MOR mod	TRPC4 ctr inh 2	TRPC6 inh conf	TRPC6 act confirm	others
CCn1c(CNC(=O)c2ccccc2Br)nnc1SCC(=O)Nc1nncs1	i	i	i	i	i	.	.	.	.	.	.
Cc1oc(-c2ccc(Cl)cc2)nc1CS(=O)CC(=O)NC1CCCCC1 (centres undefined)	i	i	i	i	i	.	.	.	.	.	.
CCOCCCNc1c2c(nc3cc(-c4ccc(F)cc4)nn13)CCC2	i	i	i	i	i	.	.	.	.	.	.
CCOC(=O)CNC(=O)Cn1cnc2c(nnn2-c2ccc(OC)cc2)c1=O	i	i	i	-9.52*	i	.	.	.	.	i	i	TRPC4 spec 2=i;TRPC4 spec=i;HEK293 MPD ctr 2-1=i;HEK293 MPD ctr-1=i
N=C(SC1CC(=O)N(c2ccc(F)cc2)C1=O)N1N=C(c2ccccc2)CC1c1ccccc1 (centres undefined)	i	i	i	-7.65*	i	.	.	.	.	i	i	TRPC4 spec 2=i;TRPC4 spec=i;HEK293 MPD ctr 2-1=i;HEK293 MPD ctr-1=i
O=C(c1ccc([N+](=O)[O-])cc1)N(Cc1ccccc1)c1ccccn1	i	i	i	-5.7*	i	144.5%*	i	37.5%*	i	i	.
COc1ccc(S(=O)(=O)Nc2noc3ccccc23)cc1	i	i	i	-6.69*	i	.	.	.	.	i	i	TRPC4 spec 2=i;TRPC4 spec=i;HEK293 MPD ctr 2-1=i;HEK293 MPD ctr-1=i
COc1ccc(CNC(=O)CN(Cc2ccccc2)C(=O)CCC(=O)Nc2nccs2)cc1	i	i	i	i	i	.	.	.	.	.	.
Cc1cc(OC(=O)c2ccccc2F)c([N+](=O)[O-])c(=O)[nH]1	i	i	i	i	i	.	.	.	.	.	.
Cc1ccc(-n2nnnc2CNC(=O)c2ccc3c(c2)OCO3)cc1C	i	i	i	-8.09*	i	i	95.0%*	19.0%*	i	79.5%*	i
Cc1nc2cc(C(F)(F)F)ccc2n1C1CCN(CC(=O)N2CCOCC2)CC1	i	i	i	-5.21*	i	i	i	i	i	i	i
COC(=O)c1[nH]c2ccc(C)cc2c1NC(=O)CCN1CCN(C2CCCCC2)CC1	i	i	i	i	i	.	.	.	.	.	.
OC(C#CCN1CCCCCC1)(c1ccccc1)c1cccnc1 (centres undefined)	i	i	i	-7.28*	i	.	.	.	.	63.4%*	.	TRPC4 spec 2=i;TRPC4 spec=3.4%*;HEK293 MPD ctr 2-1=8.5%*;HEK293 MPD ctr-1=4.8%*
CC(C)(C)CNc1cc(N2CCCC2)ccc1[N+](=O)[O-]	i	i	i	i	i	.	.	.	.	.	.
CCOC(=O)Cn1c(=N)n(CCOc2ccc3ccccc3c2)c2ccccc21	i	i	i	-5.31*	i	i	i	i	70.0%*	40.0%*	i
Cc1nn2c(NCCCN(C)C)c3c(nc2c1-c1ccccc1)CCC3	i	i	i	-7.94*	i	-167.0%*	i	-30.5%*	55.0%*	i	i
CN(C)S(=O)(=O)c1ccc(Cl)c(NC(=O)CN2CCCCCC2)c1	i	i	i	i	i	.	.	.	.	.	.
CCN(CC)CCSc1nnc2c3ccccc3n(CCc3ccccc3)c2n1	i	i	i	-7.55*	i	.	.	.	.	i	i	TRPC4 spec 2=18.5%*;TRPC4 spec=0.5%*;HEK293 MPD ctr 2-1=i;HEK293 MPD ctr-1=-198.5%*
CCOC(=O)c1cnc2c(C)cc(C)cc2c1NCCCN1CCOCC1	i	i	i	-8.77*	i	.	.	.	.	65.2%*	i	TRPC4 spec 2=70.5%*;TRPC4 spec=i;HEK293 MPD ctr 2-1=-14.0%*;HEK293 MPD ctr-1=i
CCOC(=O)Nc1ccc2c(c1)OCO2	i	i	i	-5.62*	i	i	i	i	i	i	i
Cc1cccc(-n2cnc3cc(C(=O)N4CCc5ccccc54)ccc32)c1	i	i	i	i	i	.	.	.	.	.	.
Cc1cc([N+](=O)[O-])nn1CC(=O)N(C)C1CCCCC1	i	i	i	i	i	.	.	.	.	.	.
O=C(Nc1ccc(S(=O)(=O)N2CCCCC2)cc1)C1CCCN(C(=O)c2ccc(Cl)cc2)C1 (centres undefined)	i	i	i	i	i	.	.	.	.	.	.
OCc1cn(-c2ccccc2)nc1-c1ccc(Br)cc1	i	i	i	i	i	.	.	.	.	.	.
O=S(=O)(NC1Cc2ccccc2C1)c1ccccc1	i	i	i	i	i	.	.	.	.	.	.
Cc1ccnc(OC(C(=O)O)C(OCc2ccccc2)(c2ccc(F)cc2)c2ccc(F)cc2)n1 (centres undefined)	i	i	i	i	i	.	.	.	.	.	.
CC(C)(C)NC(=O)C(c1ccc(F)cc1)N(Cc1ccco1)C(=O)CCC(=O)Nc1nccs1 (centres undefined)	i	i	i	i	i	.	.	.	.	.	.
CC1=Nc2ccc(C)c3nc(C)cc(c23)N1c1ccc(C)cc1	i	i	i	-13.3*	i	-157.0%*	88.5%*	-33.0%*	82.5%*	87.0%*	i
[O-][N+]1=c2ccc(Nc3ccccc3)cc2=NC12CCCCC2	i	i	i	-6.73*	i	-206.0%*	i	-29.0%*	41.0%*	i	i

High-throughput results (PubChem)
